Measurements: ChEMBL document CHEMBL3774342, “Indole Based Weapons to Fight Antibiotic Resistance: A Structure-Activity Relationship Study” (J Med Chem, 2016)
≈ marks a conversion by molar mass, not a printed value. Calls of active or inactive are those of the source. The rule behind the calls is not given here.

Experiments:
[1] = Solubility of the compound in D2O solution at 25 degC by 1H NMR analysis; assay type: physicochemical
Procedure, shortened: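 1H NMR in D2O at 25 °C with TSP internal standard, following a literature procedure.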

Liver microsome [2] = assay: Drug metabolism in human liver microsomes assessed as ethyl 2-Methyl-5-(3-(piperidin-1-yl)propoxy)-1H-indole-3-carboxylate formation at 10 uM preincubated for 5 mins followed by NADPH addition measured after 30 mins by HPLC-MS/MS analysis; assay type: ADME; conditions: 0.5 h
Procedure, shortened: (§1)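 Human liver microsomes at 0.5 mg protein/ml in 100 mM potassium phosphate pH 7.4. Substrate at 10 µM final, pre-incubated 5 min at 37 °C with shaking, then started with 1 mM NADPH. Quenched at 0 and 30 min with cold acetonitrile containing labetalol internal standard. Spun 12000 g, 5 min, 4 °C; supernatant analysed by UHPLC C18 HPLC-MS/MS.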

Staphylococcus aureus [3] = assay: Antimicrobial activity against Staphylococcus aureus 1199B by microdilution method; assay type: functional
Procedure, shortened: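 MIC by broth microdilution following CLSI guidelines against S. aureus SA-1199B, a strain that overexpresses norA. Run on compounds giving at least 80% EtBr efflux inhibition and on selected weaker ones.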

[4] = Metabolic stability in human liver microsomes assessed as compound remaining after at 10 uM preincubated for 5 mins followed by NADPH addition measured after 30 mins by HPLC-MS/MS analysis; assay type: ADME; conditions: read-out: Stability; procedure, shortened: as §1
[5] = target: T1, Quinolone resistance protein NorA (Staphylococcus aureus) (UniProt P0A0J7); assay: Inhibition of NorA efflux pump in Staphylococcus aureus 1199B assessed as reduction in EtBr efflux at 50 uM incubated for 20 mins measured for 5 mins by real-time fluorometric analysis
T1 sequence (whole entry): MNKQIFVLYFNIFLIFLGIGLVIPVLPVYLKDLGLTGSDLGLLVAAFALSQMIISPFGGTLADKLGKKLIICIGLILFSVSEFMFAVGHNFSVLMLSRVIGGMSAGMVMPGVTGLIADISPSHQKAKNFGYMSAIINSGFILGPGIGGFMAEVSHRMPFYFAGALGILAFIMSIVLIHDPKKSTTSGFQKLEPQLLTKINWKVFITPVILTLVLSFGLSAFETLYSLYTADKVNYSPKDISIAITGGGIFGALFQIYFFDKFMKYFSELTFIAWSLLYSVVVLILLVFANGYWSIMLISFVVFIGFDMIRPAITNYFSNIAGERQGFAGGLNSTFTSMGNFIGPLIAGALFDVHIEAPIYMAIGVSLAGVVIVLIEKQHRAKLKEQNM
Procedure, shortened: (§2)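 SA-1199B (norA-overexpressing) grown overnight in cation-supplemented Mueller-Hinton broth, diluted 25-fold and grown at 35 °C to OD600 0.7–0.8. Loaded with EtBr 25 µM plus CCCP 100 µM (final), then resuspended in fresh broth. Fluorescence read at ex 485/em 645 nm for 5 min, ± compound. Efflux inhibition in % relative to untreated cells; screened at 50 µM. IC50 from concentration series; triplicate, two technical replicates each.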

[6] = target: T2, Quinolone resistance protein NorA (Staphylococcus aureus, UniProt P0A0J7); assay: Inhibition of NorA efflux pump in Staphylococcus aureus 1199B assessed as reduction in EtBr efflux incubated for 20 mins measured for 5 mins by real-time fluorometric analysis; procedure, shortened: as §2
T2 sequence (P0A0J7 whole entry): T1 sequence (whole entry)

Liver microsome [7] = assay: Drug metabolism in human liver microsomes assessed as ethyl 1-(2-hydroxybenzyl)-2-methyl-5-(3-(piperidin-1-yl)propoxy)-1H-indole-3-carboxylate formation at 10 uM preincubated for 5 mins followed by NADPH addition measured after 30 mins by HPLC-MS/MS analysis; assay type: ADME; conditions: 0.5 h; procedure, shortened: as §1
Liver microsome [8] = assay: Drug metabolism in human liver microsomes assessed as 1-benzyl-2-methyl-5-(2-(piperazin-1-yl)ethoxy)-1H-indole-3-carboxylic acid formation at 10 uM preincubated for 5 mins followed by NADPH addition measured after 30 mins by HPLC-MS/MS analysis; assay type: ADME; conditions: 0.5 h; procedure, shortened: as §1
Liver microsome [9] = assay: Drug metabolism in human liver microsomes assessed as ethyl 2-methyl-5-(2-(piperazin-1-yl)ethoxy)-1H-indole-3-carboxylate formation at 10 uM preincubated for 5 mins followed by NADPH addition measured after 30 mins by HPLC-MS/MS analysis; assay type: ADME; conditions: 0.5 h; procedure, shortened: as §1
[10] = target: T1, Quinolone resistance protein NorA (Staphylococcus aureus); assay: Inhibition of NorA efflux pump in Staphylococcus aureus 1199 assessed as potentiation of ciprofloxacin-mediated antibacterial activity
Staphylococcus aureus [11] = assay: Inhibition of NorA efflux pump A116E GrlA mutant in Staphylococcus aureus 1199B assessed as potentiation of ciprofloxacin-mediated antibacterial activity at 3.13 ug/ml relative to control
Liver microsome [12] = assay: Drug metabolism in human liver microsomes assessed as ethyl 5-(3-aminopropoxy)-2-methyl-1H-indole-3-carboxylate formation at 10 uM preincubated for 5 mins followed by NADPH addition measured after 30 mins by HPLC-MS/MS analysis; assay type: ADME; conditions: 0.5 h; procedure, shortened: as §1
Liver microsome [13] = assay: Drug metabolism in human liver microsomes assessed as 5-(3-aminopropoxy)-1-benzyl-2-methyl-1H-indole-3-carboxylic acid formation at 10 uM preincubated for 5 mins followed by NADPH addition measured after 30 mins by HPLC-MS/MS analysis; assay type: ADME; conditions: 0.5 h; procedure, shortened: as §1
Liver microsome [14] = assay: Drug metabolism in human liver microsomes assessed as ethyl 2-methyl-5-(3-(piperazin-1-yl)propoxy)-1H-indole-3-carboxylate formation at 10 uM preincubated for 5 mins followed by NADPH addition measured after 30 mins by HPLC-MS/MS analysis; assay type: ADME; conditions: 0.5 h; procedure, shortened: as §1
Liver microsome [15] = assay: Drug metabolism in human liver microsomes assessed as 1-benzyl-2-methyl-5-(3-(piperazin-1-yl)propoxy)-1H-indole-3-carboxylic acid formation at 10 uM preincubated for 5 mins followed by NADPH addition measured after 30 mins by HPLC-MS/MS analysis; assay type: ADME; conditions: 0.5 h; procedure, shortened: as §1
Liver microsome [16] = assay: Drug metabolism in human liver microsomes assessed as N-dealkylated M-68 formation at 10 uM preincubated for 5 mins followed by NADPH addition measured after 30 mins by HPLC-MS/MS analysis; assay type: ADME; conditions: 0.5 h; procedure, shortened: as §1
Liver microsome [17] = assay: Drug metabolism in human liver microsomes assessed as N-dealkylated M-90 formation at 10 uM preincubated for 5 mins followed by NADPH addition measured after 30 mins by HPLC-MS/MS analysis; assay type: ADME; conditions: 0.5 h; procedure, shortened: as §1
Liver microsome [18] = assay: Drug metabolism in human liver microsomes assessed as 1-Benzyl-2-methyl-5-(3-(piperidin-1-yl)propoxy)-1H-indole-3-carboxylic acid formation at 10 uM preincubated for 5 mins followed by NADPH addition measured after 30 mins by HPLC-MS/MS analysis; assay type: ADME; conditions: 0.5 h; procedure, shortened: as §1

CCOC(=O)c1c(C)n(Cc2ccccc2OC)c2ccc(OCCCN3CCCCC3)cc12
solubility [1]: 25 µM (≈ 11.6 µg/mL) | Drug metabolism (Liver microsome [2]): metabolite_detected | MIC (Staphylococcus aureus [3]): > 100 mg/L | remaining at 0.5 h, 10 µM [4]: 66% | inhibition [5]: 87.9% | IC50 [6]: 5 µM | Drug metabolism (Liver microsome [7]): metabolite_detected

CCOC(=O)c1c(C)n(Cc2ccccc2)c2ccc(OCCN3CCNCC3)cc12
solubility [1]: 190 µM (≈ 80.1 µg/mL) | MIC (Staphylococcus aureus [3]): > 100 mg/L | Drug metabolism (Liver microsome [8]): metabolite_detected | Drug metabolism (Liver microsome [9]): metabolite_detected | remaining at 0.5 h, 10 µM [4]: 72% | inhibition [5]: 99.2% | IC50 [6]: 15.5 µM | inhibition [10]: inactive | fold change (FC) (Staphylococcus aureus [11]): 4

CCOC(=O)c1c(C)n(Cc2ccccc2)c2ccc(OCCCN)cc12
solubility [1]: 17 µM (≈ 6.23 µg/mL) | MIC (Staphylococcus aureus [3]): > 100 mg/L | Drug metabolism (Liver microsome [12]): metabolite_detected | Drug metabolism (Liver microsome [13]): metabolite_detected | remaining at 0.5 h, 10 µM [4]: 87% | inhibition [5]: 100% | IC50 [6]: 12.5 µM | inhibition [10]: inactive | fold change (FC) (Staphylococcus aureus [11]): 4

CCOC(=O)c1c(C)n(Cc2ccccc2)c2ccc(OCCCN3CCNCC3)cc12
solubility [1]: 20 µM (≈ 8.71 µg/mL) | MIC (Staphylococcus aureus [3]): 100 mg/L (≈ 230 µM) | Drug metabolism (Liver microsome [14]): metabolite_detected | Drug metabolism (Liver microsome [15]): metabolite_detected | remaining at 0.5 h, 10 µM [4]: 82% | inhibition [5]: 100% | IC50 [6]: 12.5 µM | inhibition [10]: inactive | fold change (FC) (Staphylococcus aureus [11]): 4

CCOC(=O)c1c(C)n(Cc2ccccc2)c2ccc(OCC(F)CN3CCCCC3)cc12 (stereo not drawn)
solubility [1]: 20 µM (≈ 9.05 µg/mL) | MIC (Staphylococcus aureus [3]): > 100 mg/L | Drug metabolism (Liver microsome [16]): metabolite_detected | remaining at 0.5 h, 10 µM [4]: 52% | inhibition [5]: 96.7% | IC50 [6]: 5.1 µM | Drug metabolism (Liver microsome [17]): metabolite_detected

CCOC(=O)c1c(C)n(Cc2ccccc2)c2ccc(OCCCN3CCCCC3)cc12
solubility [1]: 23 µM (≈ 10 µg/mL) | Drug metabolism (Liver microsome [2]): metabolite_detected | MIC (Staphylococcus aureus [3]): > 100 mg/L | Drug metabolism (Liver microsome [18]): metabolite_detected | remaining at 0.5 h, 10 µM [4]: 76% | inhibition [5]: 98.5% | IC50 [6]: 6 µM
